# Assay results pooled from the literature.
# BRAF V600E: Serine/threonine-protein kinase B-raf (BRAF, Homo sapiens, UniProt P15056, V600E)
# BRAF: Serine/threonine-protein kinase B-raf (BRAF, Homo sapiens, UniProt P15056)
Compound,target,effect on,method,concentration,remaining binding [%]
Nc1ncc2c(n1)-c1c([nH]c3ccc(C#CC4CC4)cc13)CCCC2,BRAF V600E,binding,competition with immobilised ligand,1 µM,88
Cc1cnc(Nc2ccc(C(=O)N3CCC(N4CCCC4)CC3)cc2)nc1-c1cc2ccccc2s1,BRAF,binding,competition with immobilised ligand,1 µM,46
CC(C)(C)c1ccc(-c2nc(CBr)nn2-c2cccc(O)c2)cc1,BRAF,cell-free assay,competition with immobilised ligand,10 µM,77
CN(C)c1nccc(-c2cnc3ncccn23)n1,BRAF,binding,,1 µM,89
C[C@@H]1CN(c2ccc3ncc(-c4ccc5[nH]nc(C6CC6)c5c4)n3n2)C[C@H](C)O1,BRAF,binding,competition with immobilised ligand,50 nM,91
COc1ncc2cc3ccccc3nc2c1C#N,BRAF,cell-free assay,competition with immobilised ligand,5 µM,100
c1cncc(-c2cccc(Nc3nccc(NC4CCCCC4)n3)c2)c1,BRAF V600E,binding,competition with immobilised ligand,10 µM,52
CN([C@@H]1CCc2c(CC(=O)O)c3cc(S(C)(=O)=O)ccc3n2C1)S(=O)(=O)c1ccc(F)cc1,BRAF,cell-free assay,competition with immobilised ligand,1 µM,98
CN(C)c1nccc(-c2cnn3ncccc23)n1,BRAF V600E,binding,,1 µM,69
CCN1CCN(Cc2ccc(C(=O)Nc3ccc(C)c(Oc4ccc5c(c4)CC(=O)N5)c3)cc2C(F)(F)F)CC1,BRAF,binding,competition with immobilised ligand,1 µM,64
C[C@@H]1CN(c2cc(-c3n[nH]c4ccc(OC5(C)CC5)cc34)ncn2)C[C@H](C)O1,BRAF V600E,cell-free assay,competition with immobilised ligand,0.1 µM,89
Cc1cnn2ncc(-c3ccnc(N(C)C)n3)c2c1,BRAF,binding,,1 µM,82
O=C(c1ccc(Nc2ncc(Cl)c(-c3ccc(Cl)s3)n2)cc1)N1CCC(N2CCCC2)CC1,BRAF V600E,binding,competition with immobilised ligand,1 µM,37
CCC(=N\O)/C(C)=C/c1ccc(F)cc1,BRAF V600E,cell-free assay,competition with immobilised ligand,1 µM,77
O=C(c1ccc(Nc2ncc(Cl)c(-c3cc4ccccc4s3)n2)cc1)N1CCC(N2CCCC2)CC1,BRAF,binding,competition with immobilised ligand,1 µM,64
CC1CCCN1c1nccc(-c2cnn3ncccc23)n1 (stereo not drawn),BRAF V600E,binding,,1 µM,100
CNC(=O)[C@@H]1CC[C@@H](n2c(-c3ccc4cnccc4c3)nc3ccc(C(=O)NCc4cccc(C(N)=O)c4)cc32)C1,BRAF,binding,competition with immobilised ligand,1 µM,100
N#Cc1ccccc1CSc1nnc2c(n1)[nH]c1ccccc12,BRAF,binding,competition with immobilised ligand,10 µM,94
C[C@H]1CCN(c2nccc(-c3cnn4ncccc34)n2)C1,BRAF V600E,binding,,1 µM,93
CN1CCN(c2ccc(Nc3nccc(-c4ccccc4)n3)cc2C(F)(F)F)CC1,BRAF V600E,binding,,10 µM,31
CN(CCCC(F)(F)F)c1nccc(-c2cnn3ncccc23)n1,BRAF,binding,,1 µM,100
O=C(NCCCN1CCOCC1)c1ccc(Nc2ncc(Cl)c(-c3ccc(Cl)s3)n2)cc1,BRAF V600E,binding,competition with immobilised ligand,1 µM,92
Cc1cc(-n2nc(Cc3cc(F)cc(C(F)(F)F)c3)nc2C)ccc1C(N)=O,BRAF,cell-free assay,competition with immobilised ligand,1 µM,86
c1cnn2ncc(-c3ccnc(N4CCC45COC5)n3)c2c1,BRAF,binding,,1 µM,56
O=C(Nc1c[nH]nc1C(=O)NC1CCNCC1)c1cc(F)cc(F)c1,BRAF V600E,binding,competition with immobilised ligand,1 µM,100
COc1cc(-c2cn(C3CCc4ccccc4N(CC(F)(F)F)C3=O)nn2)ccc1-n1ccc(C)n1 (stereo not drawn),BRAF,cell-free assay,competition with immobilised ligand,1 µM,100
O=C(NCC1CCOCC1)c1n[nH]cc1NC(=O)c1c(F)cccc1F,BRAF,binding,competition with immobilised ligand,1 µM,93
COc1cnc(Nc2cccc(S(N)(=O)=O)c2)nc1N1CCN(c2ccccc2)C(=O)C1,BRAF,binding,competition with immobilised ligand,1 µM,87
CN(C)C(=O)Cn1cc(-c2nc(C3(c4ccc(-c5cnc(N)nc5)cc4)CC3)no2)cn1,BRAF,cell-free assay,competition with immobilised ligand,1 µM,88
N[C@H]1CCN(c2nccc(-c3cnn4ncccc34)n2)C1,BRAF,binding,,1 µM,84
C[C@@H](c1ccc(-n2cnc3c(N)ncnc32)cc1)N1CCc2nn(C)c(Cc3ccccc3)c2C1=O,BRAF,binding,competition with immobilised ligand,0.1 µM,100
CNCc1ccccc1-c1csc([C@H](C)Nc2nc(C)nc3cc(OC)c(OC)cc23)c1,BRAF,cell-free assay,competition with immobilised ligand,1 µM,97
O=C(c1ccc(Nc2nccc(-c3cc4ccccc4s3)n2)cc1)N1CCC(N2CCCC2)CC1,BRAF V600E,binding,competition with immobilised ligand,1 µM,21
C=CC(=O)N1CCC(C(=O)NCC(=O)N2CCN(c3nc(-c4cnc(N)nc4C(F)F)nc(N4CCOCC4)n3)CC2)CC1,BRAF V600E,binding,competition with immobilised ligand,1 µM,89
Cc1nc(Cc2cccc(C(F)(F)F)c2)sc1-c1ccc(C(N)=O)nc1,BRAF,cell-free assay,competition with immobilised ligand,1 µM,73
O=C(NCCCN1CCOCC1)c1ccc(Nc2nccc(-c3cc4ccccc4s3)n2)cc1,BRAF,binding,competition with immobilised ligand,1 µM,77
